In brackets after ≈: the same amount, converted by molar mass. Activity calls are given as the source filed them. The calls are words filed in the database; no cut-off is given here.
What was measured:
Type in all cases: functional
[1] = system: Mycobacterium tuberculosis; assay: Antitubercular activity against Mycobacterium tuberculosis H37Rv by MABA assay
In short: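 Microplate Alamar Blue assay on the H37Rv strain, with rifampin, isoniazid and streptomycin as positive drug controls; values reported as MIC in μg/mL.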

K562 = assay: Cytotoxicity against human K562 cells
In short: (§1)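 Growth inhibition measured colorimetrically with CellTiter-Blue and MTT read-outs, with imatinib as reference drug; values reported as GI50 in μg/mL.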

HUVEC = assay: Cytotoxicity against HUVEC; settings: Homo sapiens; in short: as §1
HeLa = assay: Cytotoxicity against human HeLa cells; in short: as §1

| Compound | MIC [1] | GI50 (K562) [µg/mL] | GI50 (HUVEC) [µg/mL] | CC50 (HeLa) [µg/mL] |
| --- | --- | --- | --- | --- |
| COc1ccc2c(c1)C[C@]1(OC)C(=O)/C(=C(O)/C=C/c3ccccc3)C(=O)C[C@@]1(OC)O2 | 10 µg/mL (≈ 22.9 µM) |  |  |  |
| CC(=O)O[C@@H]1C(=O)C=COC=C1COC(=O)c1ccccc1 | 32 µg/mL (≈ 106 µM) | 1.4 (≈ 4.63 µM) | 5.4 (≈ 17.9 µM) |  |
| COc1ccc2c(c1)C[C@]1(O)C(=O)/C(=C(O)/C=C/c3ccccc3)C(=O)C[C@@]1(OC)O2 (relative stereo) | inactive |  |  |  |
| COc1ccc(C[C@H]2c3cc(O)c(OC)cc3CCN2C)cc1O [(S)-RETICULINE] | 32 µg/mL (≈ 97.1 µM) |  |  |  |
| COc1cccc2c1C(=O)c1c(O)c3c(c(O)c1C2=O)C[C@@](O)(C(=O)CO)C[C@@H]3O[C@H]1C[C@H](N)[C@H](O)[C@H](C)O1 [DOXORUBICIN] |  | 1 (≈ 1.84 µM) | 0.1 (≈ 0.184 µM) | 2 (≈ 3.68 µM) |
| Cc1ccc(NC(=O)c2ccc(CN3CCN(C)CC3)cc2)cc1Nc1nccc(-c2cccnc2)n1 [IMATINIB] |  | 0.1 (≈ 0.203 µM) | > 10 | > 10 |
| NNC(=O)c1ccncc1 [ISONIAZID] | 0.63 µg/mL (≈ 4.59 µM) |  |  |  |
| CO[C@H]1/C=C/O[C@@]2(C)Oc3c(C)c(O)c4c(O)c(c(/C=N/N5CCN(C)CC5)c(O)c4c3C2=O)NC(=O)/C(C)=C\C=C\[C@H](C)[C@H](O)[C@@H](C)[C@@H](O)[C@@H](C)[C@H](OC(C)=O)[C@@H]1C [RIFAMPIN] | 0.15 µg/mL (≈ 0.182 µM) |  |  |  |
| CN[C@@H]1[C@H](O[C@H]2[C@H](O[C@H]3[C@H](O)[C@@H](O)[C@H](N=C(N)N)[C@@H](O)[C@@H]3N=C(N)N)O[C@@H](C)[C@]2(O)C=O)O[C@@H](CO)[C@H](O)[C@H]1O [STREPTOMYCIN] | 0.83 µg/mL (≈ 1.43 µM) |  |  |  |

Source: ChEMBL document CHEMBL3351242, “Tetrahydroxanthene-1,3(2H)-dione derivatives from Uvaria valderramensis” (2014)
